Measured values: PMC3147223 (Journal of biomedical materials research. Part A, 2009)
Where no end group is shown, it is not given here.

What was measured:
[1] = test system: Human pulmonary ECs; test: Competitive platelet-EC static adhesion assay: EC adhesion; assay type: cell-based; settings: washed suspension of 190 EC/μl and 50,000 platelet/μl, 30 min, 37°C, n=3, FN=1
In short: (§1)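 Passage-7 ECs were detached (Cellstripper, 30 min) and mixed in 1% BSA with washed platelets (citrated donor blood; PRP pelleted, EDTA-PBS wash), plus 2 mM CaCl2 and 1 mM MgCl2 final. Surfaces (FSP adsorbed 24 h on fluorosilane monolayers, or FN-coated glass) were pre-blocked with 2% BSA for 30 min. Samples were PFA-fixed and stained with FITC anti-CD41a, phalloidin and DAPI. 14–33 epifluorescent fields/surface were analysed; two-sample t-test.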

[2] = test system: platelets; test: Competitive platelet-EC static adhesion assay: platelet adhesion; assay type: cell-based, human; settings: washed suspension of 190 EC/μl and 50,000 platelet/μl, 30 min, 37°C, n=3, FN=1
In short: as §1

GSSSRGD [RGD FSP]
EC adhesion (EC population) normalized to FN [1]: 0.99 | Platelet surface coverage normalized to FN, platelet-EC suspension [2]: 1.99

cyclic(RGDfE)-SSSK (head to tail) [cRGD FSP]
EC adhesion (EC population) normalized to FN [1]: 1.05 | Platelet surface coverage normalized to FN, platelet-EC suspension [2]: 2.66

GSSS-*CRRETAWAC* (disulfide) [cRRE FSP]
EC adhesion (EC population) normalized to FN [1]: 0.93
